Measurements: ChEMBL document CHEMBL2062435, “Synthesis and in vitro antibacterial activity of gemifloxacin derivatives containing a substituted benzyloxime moiety” (2012)

What was measured:
Type in all cases: functional
[1] = system: Staphylococcus epidermidis; experiment: Antimicrobial activity against extended spectrum beta-lactamases-producing methicillin-resistant Staphylococcus epidermidis 10-10 after 18-24 hrs by two-fold serial dilution method
In short: (§1)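 Agar twofold serial dilution MIC against clinical isolates. MIC was taken as the lowest concentration giving complete inhibition of bacterial growth after incubation at 35 °C for 18-24 h.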

Escherichia coli [2] = experiment: Antimicrobial activity against extended spectrum beta-lactamases-producing Escherichia coli 10-2 after 18-24 hrs by two-fold serial dilution method
In short: (§2)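 Agar-medium twofold serial dilution against Gram-positive and Gram-negative strains; MIC taken as the lowest compound concentration giving complete inhibition of bacterial growth after incubation at 35 °C for 18-24 h.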

Enterococcus faecium [3] = experiment: Antimicrobial activity against Enterococcus faecium 10-9 after 18-24 hrs by two-fold serial dilution method; in short: as §2
Streptococcus pneumoniae [4] = experiment: Antimicrobial activity against extended spectrum beta-lactamases-producing Streptococcus pneumoniae 10-4 after 18-24 hrs by two-fold serial dilution method; in short: as §2
Escherichia coli [5] = experiment: Antimicrobial activity against Escherichia coli ATCC 25922 after 18-24 hrs by two-fold serial dilution method; in short: as §2
Pseudomonas aeruginosa [6] = experiment: Antimicrobial activity against extended spectrum beta-lactamases-producing Pseudomonas aeruginosa 10-20 after 18-24 hrs by two-fold serial dilution method; in short: as §2
Pseudomonas aeruginosa [7] = experiment: Antimicrobial activity against extended spectrum beta-lactamases-producing Pseudomonas aeruginosa 10-18 after 18-24 hrs by two-fold serial dilution method; in short: as §2
Pseudomonas aeruginosa [8] = experiment: Antimicrobial activity against extended spectrum beta-lactamases-producing Pseudomonas aeruginosa 10-5 after 18-24 hrs by two-fold serial dilution method; in short: as §2
Enterococcus faecium [9] = experiment: Antimicrobial activity against Enterococcus faecium 10-5 after 18-24 hrs by two-fold serial dilution method; in short: as §2
Escherichia coli [10] = experiment: Antimicrobial activity against extended spectrum beta-lactamases-producing Escherichia coli 10-3 after 18-24 hrs by two-fold serial dilution method; in short: as §2
Pseudomonas aeruginosa [11] = experiment: Antimicrobial activity against extended spectrum beta-lactamases-producing Pseudomonas aeruginosa 10-9 after 18-24 hrs by two-fold serial dilution method; in short: as §2
Staphylococcus aureus [12] = experiment: Antimicrobial activity against extended spectrum beta-lactamases-producing methicillin-sensitive Staphylococcus aureus 10-14 after 18-24 hrs by two-fold serial dilution method; in short: as §2
[13] = system: Staphylococcus epidermidis; experiment: Antimicrobial activity against extended spectrum beta-lactamases-producing methicillin-sensitive Staphylococcus epidermidis 10-13 after 18-24 hrs by two-fold serial dilution method; in short: as §2
Staphylococcus aureus [14] = experiment: Antimicrobial activity against extended spectrum beta-lactamases-producing methicillin-resistant Staphylococcus aureus 10-15 after 18-24 hrs by two-fold serial dilution method; in short: as §1
Escherichia coli [15] = experiment: Antimicrobial activity against extended spectrum beta-lactamases-producing Escherichia coli 10-4 after 18-24 hrs by two-fold serial dilution method; in short: as §2
Klebsiella pneumoniae [16] = experiment: Antimicrobial activity against extended spectrum beta-lactamases-producing Klebsiella pneumoniae 10-3 after 18-24 hrs by two-fold serial dilution method; in short: as §2
Klebsiella pneumoniae [17] = experiment: Antimicrobial activity against extended spectrum beta-lactamases-producing Klebsiella pneumoniae 10-2 after 18-24 hrs by two-fold serial dilution method; in short: as §2
[18] = system: Staphylococcus epidermidis; experiment: Antimicrobial activity against extended spectrum beta-lactamases-producing methicillin-sensitive Staphylococcus epidermidis 10-11 after 18-24 hrs by two-fold serial dilution method; in short: as §2
Escherichia coli [19] = experiment: Antimicrobial activity against Escherichia coli 10-3 after 18-24 hrs by two-fold serial dilution method; in short: as §2
Enterococcus faecalis [20] = experiment: Antimicrobial activity against Enterococcus faecalis 10-6 after 18-24 hrs by two-fold serial dilution method; in short: as §2
Klebsiella pneumoniae [21] = experiment: Antimicrobial activity against Klebsiella pneumoniae 10-4 after 18-24 hrs by two-fold serial dilution method; in short: as §2
Escherichia coli [22] = experiment: Antimicrobial activity against Escherichia coli 10-1 after 18-24 hrs by two-fold serial dilution method; in short: as §2
Staphylococcus aureus [23] = experiment: Antimicrobial activity against extended spectrum beta-lactamases-producing methicillin-resistant Staphylococcus aureus 10-11 after 18-24 hrs by two-fold serial dilution method; in short: as §1
Enterococcus faecalis [24] = experiment: Antimicrobial activity against Enterococcus faecalis 10-7 after 18-24 hrs by two-fold serial dilution method; in short: as §2
Staphylococcus aureus [25] = experiment: Antimicrobial activity against extended spectrum beta-lactamases-producing methicillin-sensitive Staphylococcus aureus 10-13 after 18-24 hrs by two-fold serial dilution method; in short: as §2
Pseudomonas aeruginosa [26] = experiment: Antimicrobial activity against Pseudomonas aeruginosa 10-12 after 18-24 hrs by two-fold serial dilution method; in short: as §2
[27] = system: Staphylococcus epidermidis; experiment: Antimicrobial activity against extended spectrum beta-lactamases-producing methicillin-resistant Staphylococcus epidermidis 10-13 after 18-24 hrs by two-fold serial dilution method; in short: as §1
Klebsiella pneumoniae [28] = experiment: Antimicrobial activity against Klebsiella pneumoniae 10-3 after 18-24 hrs by two-fold serial dilution method; in short: as §2
Escherichia coli [29] = experiment: Antimicrobial activity against Escherichia coli 10-2 after 18-24 hrs by two-fold serial dilution method; in short: as §2
Klebsiella pneumoniae [30] = experiment: Antimicrobial activity against extended spectrum beta-lactamases-producing Klebsiella pneumoniae 10-1 after 18-24 hrs by two-fold serial dilution method; in short: as §2
Streptococcus pneumoniae [31] = experiment: Antimicrobial activity against extended spectrum beta-lactamases-producing Streptococcus pneumoniae 10-1 after 18-24 hrs by two-fold serial dilution method; in short: as §2
[32] = system: Staphylococcus epidermidis; experiment: Antimicrobial activity against extended spectrum beta-lactamases-producing methicillin-sensitive Staphylococcus epidermidis 10-15 after 18-24 hrs by two-fold serial dilution method; in short: as §2
Pseudomonas aeruginosa [33] = experiment: Antimicrobial activity against extended spectrum beta-lactamases-producing Pseudomonas aeruginosa 10-15 after 18-24 hrs by two-fold serial dilution method; in short: as §2
Klebsiella pneumoniae [34] = experiment: Antimicrobial activity against Klebsiella pneumoniae 10-2 after 18-24 hrs by two-fold serial dilution method; in short: as §2
Staphylococcus aureus [35] = experiment: Antimicrobial activity against Staphylococcus aureus ATCC […] after 18-24 hrs by two-fold serial dilution method; in short: as §2
Enterococcus faecalis [36] = experiment: Antimicrobial activity against Enterococcus faecalis 10-5 after 18-24 hrs by two-fold serial dilution method; in short: as §2

Row | SMILES | MIC [1] | MIC (Escherichia coli [2]) | MIC (Enterococcus faecium [3]) | MIC (Streptococcus pneumoniae [4]) | MIC (Escherichia coli [5]) | MIC (Pseudomonas aeruginosa [6]) | MIC (Pseudomonas aeruginosa [7]) | MIC (Pseudomonas aeruginosa [8]) | MIC (Enterococcus faecium [9]) | MIC (Escherichia coli [10]) | MIC (Pseudomonas aeruginosa [11]) | MIC (Staphylococcus aureus [12]) | MIC [13] | MIC (Staphylococcus aureus [14]) | MIC (Escherichia coli [15]) | MIC (Klebsiella pneumoniae [16]) | MIC (Klebsiella pneumoniae [17]) | MIC [18] | MIC (Escherichia coli [19]) | MIC (Enterococcus faecalis [20]) | further results
1 | CS(=O)(=O)O.NCC1CN(c2nc3c(cc2F)c(=O)c(C(=O)O)cn3C2CC2)C/C1=N\OCc1ccc2c(c1)OCCO2 (racemic) | 0.5 µg/mL | > 128 µg/mL | 8 µg/mL | 2 µg/mL | 0.25 µg/mL | 2 µg/mL | 4 µg/mL | 2 µg/mL | 8 µg/mL | > 128 µg/mL | 2 µg/mL | 0.06 µg/mL | 2 µg/mL | 0.5 µg/mL | 2 µg/mL | 4 µg/mL | > 128 µg/mL | 0.5 µg/mL | 4 µg/mL | 4 µg/mL | MIC (Klebsiella pneumoniae [21]): 128 µg/mL; MIC (Escherichia coli [22]): 16 µg/mL; MIC (Staphylococcus aureus [23]): 1 µg/mL; MIC (Enterococcus faecalis [24]): 1 µg/mL; MIC (Staphylococcus aureus [25]): 0.06 µg/mL; MIC (Pseudomonas aeruginosa [26]): 2 µg/mL; MIC [27]: 0.5 µg/mL; MIC (Klebsiella pneumoniae [28]): 32 µg/mL; MIC (Escherichia coli [29]): 4 µg/mL; MIC (Klebsiella pneumoniae [30]): > 128 µg/mL; MIC (Streptococcus pneumoniae [31]): 0.5 µg/mL; MIC [32]: 0.5 µg/mL; MIC (Pseudomonas aeruginosa [33]): 2 µg/mL; MIC (Klebsiella pneumoniae [34]): 16 µg/mL; MIC (Staphylococcus aureus [35]): 0.06 µg/mL; MIC (Enterococcus faecalis [36]): 0.5 µg/mL
2 | CS(=O)(=O)O.Cc1ccc(CO/N=C2\CN(c3nc4c(cc3F)c(=O)c(C(=O)O)cn4C3CC3)CC2CN)cc1C (racemic) | 1 µg/mL | > 128 µg/mL | 8 µg/mL | 0.5 µg/mL | 0.015 µg/mL | 8 µg/mL | 16 µg/mL | 4 µg/mL | 8 µg/mL | > 128 µg/mL | 4 µg/mL | < 0.008 µg/mL | 8 µg/mL | 0.25 µg/mL | 8 µg/mL | > 128 µg/mL | > 128 µg/mL | 0.25 µg/mL | 8 µg/mL | 4 µg/mL | MIC (Klebsiella pneumoniae [21]): > 128 µg/mL; MIC (Escherichia coli [22]): 64 µg/mL; MIC (Staphylococcus aureus [23]): 2 µg/mL; MIC (Enterococcus faecalis [24]): 4 µg/mL; MIC (Staphylococcus aureus [25]): 0.06 µg/mL; MIC (Pseudomonas aeruginosa [26]): 4 µg/mL; MIC [27]: 1 µg/mL; MIC (Klebsiella pneumoniae [28]): 8 µg/mL; MIC (Escherichia coli [29]): 8 µg/mL; MIC (Klebsiella pneumoniae [30]): > 128 µg/mL; MIC (Streptococcus pneumoniae [31]): 0.125 µg/mL; MIC [32]: 1 µg/mL; MIC (Pseudomonas aeruginosa [33]): 8 µg/mL; MIC (Klebsiella pneumoniae [34]): > 128 µg/mL; MIC (Staphylococcus aureus [35]): 0.008 µg/mL; MIC (Enterococcus faecalis [36]): 0.5 µg/mL
3 | COc1cc(Br)c(CO/N=C2\CN(c3nc4c(cc3F)c(=O)c(C(=O)O)cn4C3CC3)CC2CN)cc1OC.CS(=O)(=O)O (racemic) | 0.5 µg/mL | > 128 µg/mL | 64 µg/mL | 0.125 µg/mL | 0.5 µg/mL | > 128 µg/mL | > 128 µg/mL | > 128 µg/mL | 64 µg/mL | > 128 µg/mL | > 128 µg/mL | 0.5 µg/mL | 0.03 µg/mL | 0.125 µg/mL | > 128 µg/mL | > 128 µg/mL | > 128 µg/mL | 0.5 µg/mL | > 128 µg/mL | 4 µg/mL | MIC (Klebsiella pneumoniae [21]): > 128 µg/mL; MIC (Escherichia coli [22]): > 128 µg/mL; MIC (Staphylococcus aureus [23]): > 128 µg/mL; MIC (Enterococcus faecalis [24]): 2 µg/mL; MIC (Staphylococcus aureus [25]): 0.03 µg/mL; MIC (Pseudomonas aeruginosa [26]): > 128 µg/mL; MIC [27]: 0.25 µg/mL; MIC (Klebsiella pneumoniae [28]): > 128 µg/mL; MIC (Escherichia coli [29]): > 128 µg/mL; MIC (Klebsiella pneumoniae [30]): > 128 µg/mL; MIC (Streptococcus pneumoniae [31]): 1 µg/mL; MIC [32]: 2 µg/mL; MIC (Pseudomonas aeruginosa [33]): > 128 µg/mL; MIC (Klebsiella pneumoniae [34]): > 128 µg/mL; MIC (Staphylococcus aureus [35]): < 0.008 µg/mL; MIC (Enterococcus faecalis [36]): 1 µg/mL
4 | CS(=O)(=O)O.NCC1CN(c2nc3c(cc2F)c(=O)c(C(=O)O)cn3C2CC2)C/C1=N\OCc1ccccc1 (racemic) | 1 µg/mL | 32 µg/mL | 8 µg/mL | 0.06 µg/mL | 0.03 µg/mL | 2 µg/mL | 1 µg/mL | 8 µg/mL | 4 µg/mL | 32 µg/mL | 2 µg/mL | 0.03 µg/mL | 0.06 µg/mL | 0.5 µg/mL | 4 µg/mL | 32 µg/mL | 64 µg/mL | 1 µg/mL | 8 µg/mL | 4 µg/mL | MIC (Klebsiella pneumoniae [21]): 128 µg/mL; MIC (Escherichia coli [22]): 16 µg/mL; MIC (Staphylococcus aureus [23]): 4 µg/mL; MIC (Enterococcus faecalis [24]): 2 µg/mL; MIC (Staphylococcus aureus [25]): 0.015 µg/mL; MIC (Pseudomonas aeruginosa [26]): 4 µg/mL; MIC [27]: 1 µg/mL; MIC (Klebsiella pneumoniae [28]): 2 µg/mL; MIC (Escherichia coli [29]): 4 µg/mL; MIC (Klebsiella pneumoniae [30]): 32 µg/mL; MIC (Streptococcus pneumoniae [31]): 0.25 µg/mL; MIC [32]: 8 µg/mL; MIC (Pseudomonas aeruginosa [33]): 4 µg/mL; MIC (Klebsiella pneumoniae [34]): 32 µg/mL; MIC (Staphylococcus aureus [35]): < 0.008 µg/mL; MIC (Enterococcus faecalis [36]): 1 µg/mL
